Activity calls are given as the source filed them. The rule behind the calls is not given here.
What was measured:
[1] = system: Colletotrichum orbiculare; assay: Antifungal activity against Colletotrichum orbiculare assessed as inhibition of microbial growth by microtiter broth dilution method; type: functional
Procedure, shortened: (§1)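 Spore or zoospore suspension, 10 µL, added to wells of a 24-well dish holding 1 mL potato dextrose broth or nutrient broth. Compound dissolved in methanol and tested over 0–100 µg/mL. Plates held at 22–28 °C and read after 2–5 days against an untreated inoculated control. MIC is the lowest concentration with no visible growth.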

Phytophthora capsici = assay: Antifungal activity against Phytophthora capsici assessed as inhibition of microbial growth by microtiter broth dilution method; type: functional; procedure, shortened: as §1
[2] = system: Colletotrichum orbiculare; assay: […] antifungal activity against Colletotrichum orbiculare on […] assessed as inhibition of anthracnose development at 500 ug/mL; type: functional, organism-based
Cladosporium cucumerinum = assay: Antifungal activity against Cladosporium cucumerinum assessed as inhibition of microbial growth by microtiter broth dilution method; type: functional; procedure, shortened: as §1
Candida albicans = assay: Antifungal activity against Candida albicans assessed as inhibition of microbial growth by microtiter broth dilution method; type: functional
Procedure, shortened: (§2)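 Broth microdilution in 24-well plates. Inoculum of 10⁴ CFU/mL, 10 µL per well, in 1 mL potato dextrose broth or nutrient broth. Compound in methanol, 0–100 µg/mL. Incubated at 22–28 °C for 2–5 days and compared with a compound-free growth control. MIC is the lowest concentration showing no growth.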

Bacillus subtilis = assay: Antibacterial activity against Bacillus subtilis subsp. subtilis assessed as inhibition of microbial growth by microtiter broth dilution method; type: functional; procedure, shortened: as §2
Xanthomonas vesicatoria = assay: Antibacterial activity against Xanthomonas vesicatoria assessed as inhibition of microbial growth by microtiter broth dilution method; type: functional; procedure, shortened: as §2
[3] = system: Colletotrichum orbiculare; assay: […] antifungal activity against Colletotrichum orbiculare on two-leaf stage cucumber plant assessed as inhibition of anthracnose development at 100 ug/mL; type: functional, organism-based
Procedure, shortened: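 Cucumber cv. Baekrokdadaki grown at 28 ± 2 °C. Compound in methanol, diluted in 0.1% Tween 20 to 10–500 µg/mL, sprayed on primary leaves 1 day before inoculation. Inoculum was 10⁶ conidia/mL in 0.05% Tween 20, followed by 24 h in a dew chamber at 28 °C. Lesions/cm² on secondary leaves counted at day 6. 6 plants/treatment, 3 replicates; Tween-only control.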

Rhizoctonia solani = assay: Antifungal activity against Rhizoctonia solani assessed as inhibition of microbial growth by microtiter broth dilution method; type: functional; procedure, shortened: as §1
[4] = system: Fusarium oxysporum f. sp. lycopersici; assay: Antifungal activity against Fusarium oxysporum f. sp. lycopersici assessed as inhibition of microbial growth by microtiter broth dilution method; type: functional; procedure, shortened: as §1
Ilyonectria destructans = assay: Antifungal activity against Ilyonectria radicicola assessed as inhibition of microbial growth by microtiter broth dilution method; type: functional; procedure, shortened: as §1
Pyricularia grisea = assay: Antifungal activity against Magnaporthe grisea assessed as inhibition of microbial growth by microtiter broth dilution method; type: functional
Procedure, shortened: (§3)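 24-well broth dilution. 10 µL of spore or cell suspension went into 1 mL potato dextrose broth or nutrient broth. Bacterial inoculum was 10⁴ CFU/mL. Compound was dissolved in methanol and tested at 0–100 μg/mL. Plates were incubated at 22–28 °C for 2–5 days against a compound-free growth control. MIC was the lowest concentration showing no growth.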

Globisporangium ultimum = assay: Antifungal activity against Pythium ultimum assessed as inhibition of microbial growth by microtiter broth dilution method; type: functional; procedure, shortened: as §1
Alternaria mali = assay: Antifungal activity against Alternaria mali assessed as inhibition of microbial growth by microtiter broth dilution method; type: functional; procedure, shortened: as §1
Ralstonia solanacearum = assay: Antibacterial activity against Ralstonia solanacearum assessed as inhibition of microbial growth by microtiter broth dilution method; type: functional; procedure, shortened: as §3
Botrytis cinerea = assay: Antifungal activity against Botryotinia fuckeliana assessed as inhibition of microbial growth by microtiter broth dilution method; type: functional; procedure, shortened: as §1
[5] = system: Pectobacterium carotovorum subsp. carotovorum; assay: Antibacterial activity against Pectobacterium carotovorum subsp. carotovorum assessed as inhibition of microbial growth by microtiter broth dilution method; type: functional; procedure, shortened: as §2
Sclerotinia sclerotiorum = assay: Antifungal activity against Sclerotinia sclerotiorum assessed as inhibition of microbial growth by microtiter broth dilution method; type: functional; procedure, shortened: as §1
Saccharomyces cerevisiae = assay: Antifungal activity against Saccharomyces cerevisiae assessed as inhibition of microbial growth by microtiter broth dilution method; type: functional; procedure, shortened: as §2

O=C(O)C/C=C/c1ccccc1
MIC [1]: 3 µg/mL
MIC (Phytophthora capsici): 30 µg/mL
inhibition [2]: Active
MIC (Cladosporium cucumerinum): 30 µg/mL
MIC (Candida albicans): > 100 µg/mL
MIC (Bacillus subtilis): 3 µg/mL
MIC (Xanthomonas vesicatoria): 10 µg/mL
inhibition [3]: Active
MIC (Rhizoctonia solani): 30 µg/mL
MIC [4]: > 100 µg/mL
MIC (Ilyonectria destructans): 30 µg/mL
MIC (Pyricularia grisea): 10 µg/mL
MIC (Globisporangium ultimum): 0.5 µg/mL
MIC (Alternaria mali): 30 µg/mL
MIC (Ralstonia solanacearum): 0.5 µg/mL
MIC (Botrytis cinerea): > 100 µg/mL
MIC [5]: 1 µg/mL
MIC (Sclerotinia sclerotiorum): > 100 µg/mL
MIC (Saccharomyces cerevisiae): > 100 µg/mL

N#Cc1c(Cl)c(Cl)c(Cl)c(C#N)c1Cl
inhibition [2]: Active

Source: ChEMBL document CHEMBL3045553, “Isolation and antifungal activity of 4-phenyl-3-butenoic acid from Streptomyces koyangensis strain VK-A60” (2005)
